From ChEMBL document CHEMBL1156507, “The M18 aspartyl aminopeptidase of the human malaria parasite Plasmodium falciparum” (J Biol Chem, 2007)

System: Plasmodium falciparum
Assay: Binding affinity against recombinant Plasmodium falciparum D10 M18AAP at 1.83 mM
In short: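 Phosphonic/phosphinic amino-acid analogues and phosphinate dipeptides tested on rPfM18AAP in the fluorogenic assay: initial rate of H-Asp-NHMec hydrolysis (ex 370/em 460 nm) at pH 7.5, enzyme preincubated 30 min in 50 mM Tris-HCl; inhibited rates compared with an enzyme-plus-substrate control.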

Compound `NC(CCC(=O)O)P(=O)(O)c1ccccc1` (centres undefined) has an Activity of 20%.

System: not listed separately
Assay: Binding affinity against recombinant Plasmodium falciparum D10 M18AAP
In short: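 Recombinant His6-tagged PfM18AAP was expressed in baculovirus-infected Sf9 cells and purified on Ni-NTA-agarose. Enzyme (60 nM) was preincubated 30 min in 50 mM Tris-HCl, pH 7.5, then added to the fluorogenic substrate H-Asp-NHMec. Initial hydrolysis rates were read by fluorescence (ex 370 nm, em 460 nm) with inhibitor present.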

Going from `NC(CCCC(=O)O)P(=O)(O)O` (centres undefined) to `N[C@@H](CCC(=O)O)P(=O)(O)O`, the Ki falls from 105 µM to 0.34 µM (310-fold).

First: CC(CP(=O)(O)C(N)CCC(=O)O)C(=O)O (centres undefined)
Second: CC(CP(=O)(O)C(N)CC(=O)O)C(=O)O (centres undefined)
The Ki of the first is 4.3-fold lower: 42.7 µM for the first, 183 µM for the second. The first binds more tightly here.

First: CP(=O)(O)C(N)CC(=O)O (centres undefined)
Second: NC(CC(=O)O)P(=O)(O)O (centres undefined)
The Ki of the first is 15-fold higher: 395 µM for the first, 27 µM for the second.

Going from `NC(CCC(=O)O)P(=O)(O)c1ccccc1` (centres undefined) to `NC(CCP(=O)(O)O)P(=O)(O)O` (centres undefined), the Ki falls from over 2000 µM to 4.4 µM.
